Results taken from ChEMBL document CHEMBL4706718, “1,2,4-Oxadiazole-Bearing Pyrazoles as Metabolically Stable Modulators of Store-Operated Calcium Entry” (ACS Med Chem Lett, 2021).
The source made the active and inactive calls. The calls are words filed in the database; no cut-off is given here.

How the values were obtained:
[1] = Stability in CD-1 mouse liver S9 fraction assessed as parent compound remaining at 50 uM measured after 60 mins by HPLC-UV analysis; assay type: ADME, subcellular; conditions: read-out: Stabilty
Procedure, shortened: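 Incubated in mouse liver MLS9 fraction supplemented with NADPH. Residual parent substrate measured after 1 h. Three independent experiments, mean ± SEM.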

[2] = Stability in CD-1 mouse liver microsomes assessed as parent compound remaining at 50 uM measured after 60 mins by HPLC-UV analysis; assay type: ADME, Microsome; conditions: read-out: Stabilty
HEK [3] = test: Inhibition of SOCE channel in tBhQ-treated HEK cells assessed as reduction in calcium entry by measuring residual activity at 10 uM preincubated for 600 secs followed by calcium addition by Fura-2 AM by fluorescence microscopic analysis relative to control; assay type: cell-based; conditions: Homo sapiens, time 600.0 sec
Procedure, shortened: (§1)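 HEK cells; intracellular Ca2+ stores emptied with tBhQ (50 μM) in the presence of compound at 10 μM. After 600 s, Ca2+ added and intracellular Ca2+ followed by Fura-2 fluorescence microscopy. SOCE given as percent activity vs control; peak amplitude, AUC and slope of the Ca2+ rise evaluated. Traces average 200 cells over three independent experiments; Mann–Whitney U test vs control.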

HEK [4] = test: Activation of SOCE channel in tBhQ-treated HEK cells assessed as increase in AUC of calcium entry at 10 uM preincubated for 600 secs followed by calcium addition by Fura-2 AM by fluorescence microscopic analysis; assay type: cell-based; conditions: Homo sapiens, filed as activator, time 600.0 sec; procedure, shortened: as §1
[5] = Cytotoxicity against HEK cells assessed as cell viability at 10 uM measured after 24 hrs by MTT assay relative to control; assay type: cell-based; conditions: human, read-out: Activity
Procedure, shortened: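 MTT viability assay in HEK cells with compound at 10 μM.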

HEK [6] = test: Activation of SOCE channel in […] assessed as increase in calcium entry in resting cells at 10 uM […] by Fura-2 AM by fluorescence microscopic analysis; assay type: cell-based; conditions: Homo sapiens

Row | Compound | remaining at 1 h, 50 µM [1] | other results
1 | COc1ccc(OC)c(-c2ccc(NC(=O)c3ccncc3F)cc2)c1 | – | remaining at 1 h, 50 µM [2]: 15%
2 | Cc1noc(-c2cnn(-c3ccc(NC(=O)c4c(F)cccc4F)cc3)c2C(F)(F)F)n1 | > 99% | –
3 | Cc1noc(-c2cnn(-c3ccc(NC(=O)c4ccc(C#N)c(F)c4)cc3)c2C(F)(F)F)n1 | 73% | –
4 | Cc1ccc(S(=O)(=O)Nc2ccc(-n3ncc(-c4nc(C)no4)c3C(F)(F)F)cc2)cc1 | 76% | –
5 | Cc1noc(-c2cnn(-c3ccc(NC(=O)c4c(C)noc4C)cc3)c2C(F)(F)F)n1 | 99% | –
6 | Cc1noc(-c2cnn(-c3ccc(NC(=O)c4ccco4)cc3)c2C(F)(F)F)n1 | – | Activity (HEK [3]): 61.1%
7 | CCCCCC(=O)Nc1ccc(-n2ncc(-c3nc(C)no3)c2C(F)(F)F)cc1 | 91% | Activity (HEK [4]): Active; viability at 24 h, 10 µM [5]: 88.5%; Activity (HEK [6]): inactive

Further lines, with some results ahead:

Row | remaining at 1 h, 50 µM [1] | Compound | other results
8 | 43% | CCOC(=O)c1cnn(-c2ccc(NC(=O)C(Cl)=C(Cl)Cl)cc2)c1C(F)(F)F | –
9 | > 99% | Cc1noc(-c2cnn(-c3ccc(NC(=O)c4ccc([N+](=O)[O-])cc4)cc3)c2C(F)(F)F)n1 | –
10 | 74% | CCCC(C)OC(=O)c1cnn(-c2ccc(-n3cc(-c4cccc(C(=O)O)c4)nn3)cc2)c1C(F)(F)F (stereo not drawn) | –
